This is an account of results in PMC8710994 (Redox Biology, 2021).

The subject of data set [1] is APAP-induced acute liver injury. In words: APAP-induced acute liver injury in mice. Type of data set: in vivo, C57BL/6 male mice.
Data set [2] in a line: MTT cytotoxicity assay, LO2. Type of data set: cell-based, human. To be noted: human, LO2 cells.
Data set [3] deals with T1, Nrf2 (Homo sapiens, UniProt Q16236).
T1 sequence (Q16236 1-605): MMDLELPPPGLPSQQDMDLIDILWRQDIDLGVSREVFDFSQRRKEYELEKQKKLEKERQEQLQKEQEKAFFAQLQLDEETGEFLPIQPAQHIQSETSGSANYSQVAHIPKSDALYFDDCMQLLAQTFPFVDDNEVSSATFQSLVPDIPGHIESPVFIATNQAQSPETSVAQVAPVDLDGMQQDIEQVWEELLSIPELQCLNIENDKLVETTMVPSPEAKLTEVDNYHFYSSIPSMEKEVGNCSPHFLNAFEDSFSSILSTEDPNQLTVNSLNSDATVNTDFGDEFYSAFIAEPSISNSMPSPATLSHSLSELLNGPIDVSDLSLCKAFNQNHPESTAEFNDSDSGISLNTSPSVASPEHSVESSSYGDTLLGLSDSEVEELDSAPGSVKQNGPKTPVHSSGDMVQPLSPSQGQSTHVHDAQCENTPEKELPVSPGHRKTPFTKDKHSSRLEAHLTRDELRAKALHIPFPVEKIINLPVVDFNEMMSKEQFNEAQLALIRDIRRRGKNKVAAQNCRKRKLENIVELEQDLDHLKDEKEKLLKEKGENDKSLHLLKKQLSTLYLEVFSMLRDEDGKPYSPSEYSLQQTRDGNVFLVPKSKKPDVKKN
In words: Cellular thermal shift assay. Type of data set: cell-based. To be noted: 1 at 5.0 μM, LO2 cell lysates.

Data set [4] relates to LO2 cells. As to the kind of experiment: Cytoprotection against APAP-induced cytotoxicity in LO2 cells. Type of data set: cell-based, human.
Data set [5] concerns the target T2, Keap1 (Homo sapiens, UniProt Q14145). In words: Cellular thermal shift assay. Type of data set: cell-based. To be noted: 1 at 5.0 μM, LO2 cell lysates. In short, it runs like this:
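LO2 lysate from 2 × 10^6 cells was diluted in PBS and split into equal aliquots. Aliquots were treated with test compound (5.0 μM) or DMSO for 30 min at room temperature, then heated individually across a temperature series. They were centrifuged, and supernatants were run on SDS-PAGE and immunoblotted for Keap1.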

Data set [6] in a line: Stability by UV-Vis and 1H NMR over 7 days. The class given is physicochemical. To be noted: 4:1 acetonitrile/aqueous medium, seven days.
Data set [7] relates to Nrf2. As to the kind of experiment: Nrf2 nuclear translocation in LO2 cells. To be noted: after 1 h. Type of data set: cell-based, human.
In data set [8] the target is T1, Nrf2. As to the kind of experiment: Isothermal titration calorimetry with recombinant Nrf2. To be noted: 200 μM of 1 titrated into Nrf2 (20 μM). The class given is binding.
A further data set has as its target Keap1 and Nrf2 binding (Homo sapiens, UniProt Q14145). In words: Competitive assay. To be noted: competitive inhibitor, double-reciprocal plot. In short, it runs like this: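 Fluorescence polarisation kit assay. Diluted Keap1 ([…]) was combined with Nrf2 peptide (1 μM stock), BSA and test compound in kit buffer. The mix was incubated 0.5 h at ambient temperature and read at excitation 485 nm, emission 535 nm. For the competitive format, wells held […] Nrf2 with test compound at several concentrations.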

The subject of data set [9] is LO2 cells. In words: MTT cytotoxicity assay, LO2. The class given is cell-based, human. To be noted: read-out: cytotoxicity IC50; LO2, MTT, 48 h. (In general: Tetrazolium dyes change colour on reduction, which living cells bring about.)
The test system of another data set is HO-1 and NQO1. In words: HO-1 and NQO1 levels in LO2 cells by Western blotting. The class given is cell-based, human. In general terms: A western blot detects proteins with antibodies after separation by electrophoresis.
For data set [10], the target named is T3, Keap1–Nrf2 interaction (Homo sapiens, UniProt Q14145). In words: Co-immunoprecipitation of Keap1 and Nrf2 in LO2 cells. The class given is cell-based. To be noted: 5.0 μM, 8 h.
A further data set concerns proteasome. In words: Proteasome activity fluorometric assay kit. To be noted: 5 μM, 8 h. Type of data set: cell-based, human. In short, it runs like this:
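LO2 cells were treated 8 h with test compound (5 μM). Proteasome activity was then measured with a commercial fluorometric kit, with MG132 as positive control.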

Data set [11] has as its target T2, Keap1. In words: Isothermal titration calorimetry with recombinant Keap1. The class given is binding. In short, it runs like this: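 Human His6-Keap1 was expressed in E. coli BL21(DE3) (1 mM IPTG, 37 °C, 4 h) and purified on a His column. Protein and test compound were dialysed into 20 mM Bis-Tris, 150 mM NaCl, 2 mM DTT. Compound (200 μM) was titrated into protein (20 μM) in 19 × 2 μL injections, 150 s apart, at 25 °C and 750 rpm. Control titrations were included; data were fitted with a composite model.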
(In ITC the heat of successive injections is recorded.)

Data set [12] is described as follows: Pharmacokinetic profile in mouse plasma by ICP-MS. Type of data set: in vivo. To be noted: mice. In short, it runs like this:
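After an overnight fast, C57BL/6J mice received test compound at 5.0 mg kg−1 i.p. Blood was collected into EDTA-2Na at 0, 0.5, 1, 2, 6, 12, 24 and 48 h. Plasma iridium was quantified by ICP-MS, n = 4, shown as mean ± SD.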

The subject of a further data set is mice. In words: Toxicity evaluation and organ distribution in mice. The class given is in vivo. In short, it runs like this: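 Mice received test compound at 2.5 or 5.0 mg kg−1 i.p.; body and organ weights were recorded after 6 h. Organ index = organ wet weight/body weight × 100%; the figure legend reports indexes at 12 h, n = 5. About 100 mg tissue was ground in liquid nitrogen, nitric-acid digested, and analysed for iridium by ICP-MS. Organs were fixed 24 h, sectioned at 4 μm, and H&E stained.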

Data set [13] deals with LO2 cells. In words: ROS detection. To be noted: 5 μM, 8 h. Type of data set: cell-based, human. In short, it runs like this: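 LO2 cells were treated with H2O2 (800 μM, 3 h) and test compound (5 μM, 8 h). Cells were labelled with 5 μM H2DCF-DA in serum-free DMEM at 37 °C for 30 min, washed, and imaged by confocal microscopy at excitation 488 nm, emission 525 nm.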
In data set [14] the test system is LO2 cells. In words: Mitochondrial membrane potential by rhodamine 123 staining in LO2 cells. Type of data set: cell-based, human. To be noted: 5 μM, 8 h. In short, it runs like this:
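LO2 cells were attached overnight, then treated 8 h with test compound (5 μM). CCCP (10 μM, 1 h) was the positive control. Cells were stained with rhodamine 123 (5 μg/mL, 30 min) for fluorescence microscopy. For quantitation, washed cells at 1.0 × 10^5 cells/mL were stained at 37 °C in the dark for 30 min and read by spectrofluorometer at excitation 505 nm, emission 534 nm.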

For data set [15], the target named is T3, Keap1–Nrf2 interaction. In words: Fluorescence polarization. To be noted: read-out: Keap1–Nrf2 binding inhibition IC50; FP assay.
The test system of data set [16] is LO2 cells. In words: Cellular uptake in LO2 cells by ICP-MS. The class given is in vitro ADME, human. To be noted: 5 μM. In short, it runs like this:
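LO2 cells were incubated with test compound at 5 μM for varying times. Iridium was then quantified by ICP-MS in whole cells and in separated nuclear and cytoplasmic fractions. Three independent experiments were run, shown as mean ± standard deviation; one-way ANOVA with Tukey's test.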

Setting [17] is: 1 at 5.0 mg kg−1, 6 h after APAP challenge.

T2 sequence (Q14145 whole entry): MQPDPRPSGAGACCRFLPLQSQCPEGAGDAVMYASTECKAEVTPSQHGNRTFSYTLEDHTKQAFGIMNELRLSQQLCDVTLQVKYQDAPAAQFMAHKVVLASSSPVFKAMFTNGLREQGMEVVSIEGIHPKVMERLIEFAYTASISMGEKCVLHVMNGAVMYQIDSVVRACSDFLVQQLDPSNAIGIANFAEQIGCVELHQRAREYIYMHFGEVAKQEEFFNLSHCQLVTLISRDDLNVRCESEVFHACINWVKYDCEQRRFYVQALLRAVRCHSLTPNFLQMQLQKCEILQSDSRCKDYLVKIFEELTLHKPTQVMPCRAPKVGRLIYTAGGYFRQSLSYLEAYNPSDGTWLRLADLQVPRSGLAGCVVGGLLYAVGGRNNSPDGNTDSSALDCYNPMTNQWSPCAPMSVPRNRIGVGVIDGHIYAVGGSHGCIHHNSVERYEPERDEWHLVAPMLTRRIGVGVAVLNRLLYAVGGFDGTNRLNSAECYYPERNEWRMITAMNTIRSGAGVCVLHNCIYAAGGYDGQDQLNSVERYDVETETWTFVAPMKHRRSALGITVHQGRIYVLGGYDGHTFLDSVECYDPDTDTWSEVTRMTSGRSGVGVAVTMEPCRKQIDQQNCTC
T3 sequence (Q14145 whole entry): as above
Chain of Keap1 and Nrf2 binding (Q14145 whole entry): as above

On to `CC(=O)Nc1ccc(O)cc1` [APAP, Acetaminophen, reference compound], for which, in data set [1] (12 h after APAP challenge), the “serum ALT, maximum level” value was 3334.98 U/L and the “serum AST, maximum level” value came to 2002.31 U/L. In addition, in data set [1] (48 h after APAP challenge), the “serum ALT” value is recorded as 608.41 U/L and the “serum AST” value amounted to 488.20 U/L. Moreover, in data set [1] (APAP 400 mg kg−1), the “increase in serum ALT compared with the control group” value came out at 188 fold and the “increase in serum AST compared with the control group” value came to 216 fold. The “percentage of necrotic liver areas” value in [1] (APAP 400 mg kg−1 i.p. alone (model group)) was found to be 21.01%.
The compound `Clc1cc(-c2ccccc2)nc2ccccc12` [Ligand 7, 4-chloro-2-phenylquinoline] registered an IC50 at 48 h in data set [2] of more than 100000 nM.
The same measure, in the same setting: then `Cc1ccc2ccc3ccc(C)nc3c2n1` [Ligand 8, 2,9-dimethyl-1,10-phenanthroline], with more than 100000 nM.
Consider “[Ir (clpq)2 (2,9-dmphen)](PF6) [Complex 1]”, for which the “shift of Nrf2 melting curve” value on Nrf2 [3] is “no significant shift”. Also, the “cell viability of LO2 cells after treatment with APAP” value in the data set with LO2 cells [4] is on record as “dose-dependent restoration of cell viability”. The “shift of Keap1 melting curve” value at Keap1 [5] is “ca. 6 °C”. For the same compound, in data set [6], the stability entry is reported as “good stability”. Moreover, the “Nrf2 accumulation in the nucleus” value in the data set with Nrf2 [7] was “induced Nrf2 accumulation in the nucleus”. Moreover, at Nrf2 [8], the “binding to Nrf2 by ITC” value is listed as “no binding was observed”. At Keap1 and Nrf2 binding, this compound showed a Ki of 1030 nM. In addition, the concentration for half-maximal inhibition (IC50) in the data set on LO2 cells [9] was 48000 nM. Moreover, the “levels of HO-1 and NQO1” value with HO-1 and NQO1 (6 h treatment) is on record as “increased”. The “increase of HO-1 and NQO1 levels in Keap1 knockdown cells versus control cells” value in the data set on HO-1 and NQO1 (Keap1 siRNA) is reported as “less effective”. Also, the “increase of HO-1 and NQO1 levels after Nrf2 knockdown” value in the data set on HO-1 and NQO1 (Nrf2 siRNA) is recorded as “muted”. Moreover, the “Nrf2 co-precipitated with Keap1” value at Keap1–Nrf2 interaction [10] was “reduction of Nrf2 co-precipitated with Keap1”. The “effect on proteasomal inhibition” value with proteasome is reported as “no significant effect”. Further, at Keap1 [11] (Keap1), the “-TΔS (ITC)” value is -1.64 kcal/mol, the “stoichiometry N (ITC)” value is reported as 0.962 ± 0.026, the “ΔG (ITC)” value was -8.39 kcal/mol and the “ΔH (ITC)” value is -6.75 kcal/mol. Besides, at Keap1 [11] (read-out: Kd (ITC), 200 μM of 1 titrated into Keap1 (20 μM), 25 °C), the dissociation constant (Kd) is 710 ± 790 nM. The compound further gave an elimination half-life in data set [12] (5 mg kg−1 i.p.) of 12 h. The “maximum mean peak area in plasma (Cmax)” value in [12] (5.0 mg kg−1 i.p.) was 13700 ng/mL. Moreover, the Cmax in data set [12] (read-out: maximum mean peak area in plasma (Cmax), 5.0 mg kg−1 i.p.) was determined as 13.4 µM. In addition, in the data set with mice (5.0 mg kg−1 i.p., 6, 12 and 24 h), the “organ damage (organ morphology, organ index, H&E)” value is “did not cause organ damage”. The “concentration in various organs (ICP-MS)” value in the data set on mice (i.p., 6 h) was “mainly concentrated in the liver and kidney”. Moreover, in the data set with LO2 cells [13], the “effect on ROS elevation” value is given as “no significant effect”. Moreover, in the data set on LO2 cells [14], the “effect on mitochondrial dysfunction” value is “no significant effect”. The IC50 at Keap1–Nrf2 interaction [15] came out at 1090 nM. Besides, in the data set on LO2 cells [16], the “cellular permeability (iridium levels in nucleus and cytoplasm)” value is “good cellular permeability”. In data set [1] (1 (5 mg/kg), time intervals 6, 12, 24 and 48 h after APAP), the “reductions of AST levels” value was 32.29–53.62%. Moreover, in [1] (setting [17]), the “decrease of serum ALT” value was 23.5% and the “decrease of serum AST” value is 25.2%. The “percentage of necrotic liver areas” value in data set [1] (APAP 400 mg kg−1 + 1 at 2.5 mg kg−1 i.p. once daily for five days) stood at 16.04%. Also, the “percentage of necrotic liver areas” value in data set [1] (APAP 400 mg kg−1 + 1 at 5.0 mg kg−1 i.p. once daily for five days) was determined as 8.99%. In [1] (mice, APAP + 1), the “Nrf2 levels in the nucleus (liver) in comparison to the APAP group” value is given as “significantly increased” and the “protein expression of Keap1 (liver)” value is “remained basal”.

As usually defined, the IC50 is the concentration needed to halve the response being measured. Broadly, the Ki is the dissociation constant of the complex between target and ligand, obtained from inhibition or displacement. Low readings indicate higher affinity, high ones lower affinity. The term Kd denotes the constant that tells how readily two partners part at equilibrium. The term Cmax denotes the maximum level reached in the sampled fluid or tissue.
